Experiments:
[1] = target: T1, D(2) dopamine receptor (Homo sapiens, UniProt P14416); assay: Displacement of [3H]raclopride from human D2L receptor expressed in CHO cells after 60 mins by scintillation proximity assay; assay type: cell-based
[2] = target: T2, Muscarinic acetylcholine receptor M1 (Homo sapiens) (UniProt P11229); assay: Agonist activity at human M1 receptor expressed in CHO-K1 cells assessed as calcium mobilization at 10 uM for 6 mins by Calcium4-based staining; assay type: functional, cell-based
T2 sequence (whole entry): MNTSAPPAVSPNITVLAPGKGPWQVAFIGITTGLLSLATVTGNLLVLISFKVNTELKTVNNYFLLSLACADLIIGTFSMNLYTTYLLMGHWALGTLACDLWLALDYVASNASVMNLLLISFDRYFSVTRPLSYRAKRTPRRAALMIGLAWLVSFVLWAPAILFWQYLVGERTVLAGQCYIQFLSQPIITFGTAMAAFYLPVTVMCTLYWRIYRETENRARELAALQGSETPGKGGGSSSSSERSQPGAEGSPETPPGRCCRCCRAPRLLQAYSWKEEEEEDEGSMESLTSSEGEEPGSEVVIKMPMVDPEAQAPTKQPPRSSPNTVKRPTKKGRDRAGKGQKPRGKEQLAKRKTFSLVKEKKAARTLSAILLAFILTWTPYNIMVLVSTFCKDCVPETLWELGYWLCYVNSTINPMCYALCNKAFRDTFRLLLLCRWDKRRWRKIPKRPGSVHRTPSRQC
Procedure, shortened: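 Functional agonism read as percent activity at 10 µM test concentration when no EC₅₀ could be established; means of two experiments.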

[3] = test system: Liver microsomes; assay: Intrinsic clearance in human liver microsomes at 1 uM after 60 mins; assay type: ADME, Microsome; conditions: 1 h
[4] = target: T3, Muscarinic acetylcholine receptor M1 (Homo sapiens, UniProt P11229); assay: Agonist activity at human M1 receptor expressed in CHO-K1 cells assessed as calcium mobilization for 6 mins by Calcium4-based staining; assay type: functional, cell-based
T3 sequence (P11229 whole entry): T2 sequence (whole entry)

[5] = target: Voltage-gated inwardly rectifying potassium channel KCNH2 (Homo sapiens, UniProt Q12809); assay: Inhibition of human ERG expressed in CHO cells after 30 mins by Rb+ flux assay
[6] = Lipophilicity, logP of the compound; assay type: physicochemical; conditions: octanol/water
[7] = Dissociation constant, pKa of the compound; assay type: physicochemical
[8] = target: T4, Muscarinic acetylcholine receptor M5 (Homo sapiens) (UniProt P08912); assay: Agonist activity at human muscarinic M5 receptor expressed in BHK-21 cells assessed as calcium mobilization at 10 uM for 6 mins by Calcium4-based staining relative to acetylcholine; assay type: functional, cell-based
T4 sequence (whole entry): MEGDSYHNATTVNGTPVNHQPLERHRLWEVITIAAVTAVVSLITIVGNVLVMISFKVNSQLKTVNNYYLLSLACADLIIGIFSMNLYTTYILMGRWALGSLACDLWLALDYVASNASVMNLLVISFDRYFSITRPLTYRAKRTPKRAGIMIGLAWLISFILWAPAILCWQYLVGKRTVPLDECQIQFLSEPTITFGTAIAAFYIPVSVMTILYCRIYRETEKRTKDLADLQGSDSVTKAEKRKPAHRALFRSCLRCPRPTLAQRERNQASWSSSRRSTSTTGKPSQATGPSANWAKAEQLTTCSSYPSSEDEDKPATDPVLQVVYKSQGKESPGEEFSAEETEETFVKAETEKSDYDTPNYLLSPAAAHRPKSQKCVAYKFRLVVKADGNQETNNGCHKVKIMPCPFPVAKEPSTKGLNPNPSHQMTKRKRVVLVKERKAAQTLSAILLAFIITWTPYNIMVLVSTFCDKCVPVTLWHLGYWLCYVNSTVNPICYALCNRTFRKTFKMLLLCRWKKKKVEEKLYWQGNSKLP

[9] = target: Muscarinic acetylcholine receptor M1 (Homo sapiens, UniProt P11229, Y381A); assay: Agonist activity at human muscarinic M1 receptor Y381A mutant expressed in BHK-21 cells assessed as calcium mobilization for 6 mins by Calcium4-based staining; assay type: functional, cell-based
[10] = target: T5, Muscarinic acetylcholine receptor M4 (Homo sapiens) (UniProt P08173); assay: Agonist activity at human muscarinic M4 receptor expressed in BHK-21 cells assessed as calcium mobilization at 10 uM for 6 mins by Calcium4-based staining relative to acetylcholine; assay type: functional, cell-based
T5 sequence (whole entry): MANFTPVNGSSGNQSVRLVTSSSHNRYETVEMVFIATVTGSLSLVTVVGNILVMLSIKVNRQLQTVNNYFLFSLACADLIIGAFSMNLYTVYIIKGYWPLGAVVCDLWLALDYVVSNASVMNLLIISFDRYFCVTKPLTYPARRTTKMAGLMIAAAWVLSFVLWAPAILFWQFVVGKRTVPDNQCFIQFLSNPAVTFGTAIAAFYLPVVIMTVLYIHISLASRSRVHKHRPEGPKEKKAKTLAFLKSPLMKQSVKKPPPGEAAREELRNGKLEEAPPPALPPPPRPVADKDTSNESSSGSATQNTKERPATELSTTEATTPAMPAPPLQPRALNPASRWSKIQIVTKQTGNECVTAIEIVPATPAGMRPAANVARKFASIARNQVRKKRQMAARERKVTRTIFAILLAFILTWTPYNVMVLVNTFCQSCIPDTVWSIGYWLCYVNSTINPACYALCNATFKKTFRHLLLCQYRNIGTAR

[11] = target: T6, Muscarinic acetylcholine receptor M2 (Homo sapiens) (UniProt P08172); assay: Agonist activity at human muscarinic M2 receptor expressed in CHO-K1 cells assessed as calcium mobilization at 10 uM for 6 mins by Calcium4-based staining relative to acetylcholine; assay type: functional, cell-based
T6 sequence (whole entry): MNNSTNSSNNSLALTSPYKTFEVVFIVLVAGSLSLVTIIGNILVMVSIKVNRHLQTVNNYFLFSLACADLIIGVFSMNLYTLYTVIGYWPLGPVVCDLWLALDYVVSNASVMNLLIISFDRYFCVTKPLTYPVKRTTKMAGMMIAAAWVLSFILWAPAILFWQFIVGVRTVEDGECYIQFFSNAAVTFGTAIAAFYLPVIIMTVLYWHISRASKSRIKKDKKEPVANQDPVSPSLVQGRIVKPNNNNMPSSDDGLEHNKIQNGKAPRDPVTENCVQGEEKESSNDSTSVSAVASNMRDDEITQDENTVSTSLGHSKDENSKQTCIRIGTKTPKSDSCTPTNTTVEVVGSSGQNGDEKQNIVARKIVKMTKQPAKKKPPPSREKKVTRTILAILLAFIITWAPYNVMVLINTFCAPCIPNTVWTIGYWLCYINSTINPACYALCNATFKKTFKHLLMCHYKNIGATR

[12] = Plasma clearance in […] Sprague-Dawley rat; assay type: ADME, organism-based
[13] = test system: Liver microsomes; assay: Intrinsic clearance in rat liver microsomes at 1 uM after 60 mins; assay type: ADME, Microsome; conditions: 1 h
[14] = test system: Hepatocyte; assay: Intrinsic clearance in Sprague-Dawley rat hepatocytes at 1 uM after 60 mins; assay type: ADME, cell-based; conditions: 1 h
[15] = target: Muscarinic acetylcholine receptor M3 (Homo sapiens) (UniProt P20309); assay: Agonist activity at human muscarinic M3 receptor expressed in BHK-21 cells assessed as calcium mobilization atb 10 uM for 6 mins by Calcium4-based staining relative to acetylcholine; assay type: functional, cell-based
[16] = target: T1, D(2) dopamine receptor; assay: Displacement of [3H]raclopride from human D2L receptor expressed in CHO cells at 10 uM after 60 mins by scintillation proximity assay; assay type: cell-based

Chain of Voltage-gated inwardly rectifying potassium channel KCNH2 (Q12809 whole entry): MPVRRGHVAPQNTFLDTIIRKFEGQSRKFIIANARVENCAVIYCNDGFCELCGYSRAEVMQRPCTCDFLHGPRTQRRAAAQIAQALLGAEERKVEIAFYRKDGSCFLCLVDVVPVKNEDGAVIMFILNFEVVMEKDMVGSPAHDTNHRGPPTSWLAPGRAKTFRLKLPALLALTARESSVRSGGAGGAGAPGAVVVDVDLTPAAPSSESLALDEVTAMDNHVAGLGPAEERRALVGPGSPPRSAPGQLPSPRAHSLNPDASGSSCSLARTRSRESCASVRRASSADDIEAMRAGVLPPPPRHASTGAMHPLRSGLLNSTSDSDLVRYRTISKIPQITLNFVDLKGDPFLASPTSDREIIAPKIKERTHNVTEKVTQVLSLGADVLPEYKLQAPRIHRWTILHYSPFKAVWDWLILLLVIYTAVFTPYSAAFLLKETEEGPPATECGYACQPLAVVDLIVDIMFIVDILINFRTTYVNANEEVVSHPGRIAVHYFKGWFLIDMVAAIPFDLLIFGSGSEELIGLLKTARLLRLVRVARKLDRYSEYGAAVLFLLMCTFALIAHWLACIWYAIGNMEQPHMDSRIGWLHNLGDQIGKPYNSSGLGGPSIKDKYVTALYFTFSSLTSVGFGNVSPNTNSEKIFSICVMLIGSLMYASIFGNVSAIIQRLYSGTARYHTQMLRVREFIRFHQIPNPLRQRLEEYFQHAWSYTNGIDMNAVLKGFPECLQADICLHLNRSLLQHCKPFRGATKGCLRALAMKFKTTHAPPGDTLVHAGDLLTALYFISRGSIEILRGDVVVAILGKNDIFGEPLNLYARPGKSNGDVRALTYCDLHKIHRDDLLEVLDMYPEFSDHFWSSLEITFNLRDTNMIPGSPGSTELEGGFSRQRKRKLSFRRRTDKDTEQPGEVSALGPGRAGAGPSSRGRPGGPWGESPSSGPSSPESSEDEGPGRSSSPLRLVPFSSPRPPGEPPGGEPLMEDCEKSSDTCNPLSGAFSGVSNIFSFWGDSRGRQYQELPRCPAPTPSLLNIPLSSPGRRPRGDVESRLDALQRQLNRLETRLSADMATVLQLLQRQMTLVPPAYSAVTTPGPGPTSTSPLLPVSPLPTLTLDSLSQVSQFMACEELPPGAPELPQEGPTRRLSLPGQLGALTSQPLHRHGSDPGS
T1 sequence (P14416 whole entry): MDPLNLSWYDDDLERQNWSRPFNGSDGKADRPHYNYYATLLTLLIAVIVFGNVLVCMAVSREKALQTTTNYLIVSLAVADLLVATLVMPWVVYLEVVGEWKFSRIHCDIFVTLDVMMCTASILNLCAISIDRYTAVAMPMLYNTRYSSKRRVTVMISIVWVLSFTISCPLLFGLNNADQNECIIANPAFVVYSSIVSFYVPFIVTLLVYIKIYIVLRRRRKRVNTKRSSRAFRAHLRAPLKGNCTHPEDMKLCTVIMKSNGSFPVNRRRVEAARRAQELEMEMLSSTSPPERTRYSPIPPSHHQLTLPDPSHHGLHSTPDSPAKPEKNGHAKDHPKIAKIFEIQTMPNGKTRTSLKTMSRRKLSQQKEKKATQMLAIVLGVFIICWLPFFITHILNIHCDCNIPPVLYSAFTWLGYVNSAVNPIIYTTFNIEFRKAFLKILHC
Chain of Muscarinic acetylcholine receptor M3 (Homo sapiens) (P20309 whole entry, looked up): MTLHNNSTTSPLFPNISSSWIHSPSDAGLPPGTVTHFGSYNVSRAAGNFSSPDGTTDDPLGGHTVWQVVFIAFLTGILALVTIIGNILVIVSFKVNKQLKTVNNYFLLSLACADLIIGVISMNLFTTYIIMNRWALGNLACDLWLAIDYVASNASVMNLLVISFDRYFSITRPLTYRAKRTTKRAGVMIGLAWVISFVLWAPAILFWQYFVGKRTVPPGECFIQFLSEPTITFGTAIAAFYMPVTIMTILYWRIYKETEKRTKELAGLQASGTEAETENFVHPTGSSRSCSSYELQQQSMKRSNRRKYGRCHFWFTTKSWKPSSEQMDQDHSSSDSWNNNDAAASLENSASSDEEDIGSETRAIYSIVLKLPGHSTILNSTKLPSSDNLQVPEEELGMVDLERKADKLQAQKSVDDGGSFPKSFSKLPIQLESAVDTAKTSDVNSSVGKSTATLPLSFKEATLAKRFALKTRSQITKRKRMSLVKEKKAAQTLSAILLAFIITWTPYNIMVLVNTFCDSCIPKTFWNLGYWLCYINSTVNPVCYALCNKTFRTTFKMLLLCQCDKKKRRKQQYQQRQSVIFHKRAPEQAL
Chain of Muscarinic acetylcholine receptor M1 (Homo sapiens, UniProt P11229, Y381A) (P11229 whole entry Y381A): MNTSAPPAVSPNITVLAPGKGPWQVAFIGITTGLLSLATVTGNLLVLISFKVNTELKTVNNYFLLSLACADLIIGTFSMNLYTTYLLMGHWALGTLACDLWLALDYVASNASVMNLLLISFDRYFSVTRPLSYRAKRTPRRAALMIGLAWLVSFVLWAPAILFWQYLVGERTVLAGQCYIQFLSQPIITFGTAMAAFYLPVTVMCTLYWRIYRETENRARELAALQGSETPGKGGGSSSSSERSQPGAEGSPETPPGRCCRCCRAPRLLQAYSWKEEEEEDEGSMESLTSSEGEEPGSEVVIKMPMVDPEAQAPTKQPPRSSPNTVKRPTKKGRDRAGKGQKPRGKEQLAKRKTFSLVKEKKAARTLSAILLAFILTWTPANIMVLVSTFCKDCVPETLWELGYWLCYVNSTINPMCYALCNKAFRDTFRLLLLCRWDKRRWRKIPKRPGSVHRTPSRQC

SMILES	Ki [1]	Emax [2]	CLH [3]	EC50 [4]	IC50 [5]	also measured
O=C1CCc2cc(F)ccc2N1CCCN1CCC(n2c(=O)[nH]c3ccccc32)CC1	6.5 nM	24%	6.2 L/min			
O=C1COc2ccccc2N1CCCN1CCC(n2c(=O)[nH]c3cc(F)ccc32)CC1	2.5 nM		8.8 L/min	66 nM	1900 nM	
O=C1CCc2ccccc2N1CCCN1CCC(c2ccc3[nH]ccc3c2)CC1	42 nM		9 L/min	160 nM	4400 nM	logP [6]: 4.1; pKa [7]: 9
O=C1CCc2c(F)cccc2N1CCCN1CCC(n2c(=O)[nH]c3ccccc32)CC1	60 nM		4.2 L/min	68 nM		
O=C1COc2ccccc2N1CCCN1CCC(n2c(=O)[nH]c3ncccc32)CC1	650 nM	8%	2.6 L/min			
O=C1COc2ccccc2N1CCCN1CCC(n2c(=O)[nH]c3ccncc32)CC1	> 9500 nM		0.9 L/min	1200 nM	> 50000 nM	
O=C1CCc2ccc(F)cc2N1CCCN1CCC(n2c(=O)[nH]c3ccccc32)CC1	90 nM	23%	7.8 L/min			
O=c1[nH]c2ccccc2n1C1CCN(CCOc2ccccc2)CC1 [OXIPEROMIDE]	5.5 nM		1.4 L/min	400 nM		logP [6]: 3.4; pKa [7]: 7.4
O=C1CCc2cccnc2N1CCCN1CCC(n2c(=O)[nH]c3ccccc32)CC1	600 nM		1.3 L/min	20 nM		
O=C1COc2ccccc2N1CCCN1CCC(n2c(=O)[nH]c3cnccc32)CC1	1350 nM	4%	1.7 L/min		46000 nM	
O=C1CCc2ncccc2N1CCCN1CCC(n2c(=O)[nH]c3ccccc32)CC1	2200 nM		2.8 L/min	12 nM		
O=C1COc2ccccc2N1CCCN1CCC(n2c(=O)[nH]c3ccc(F)cc32)CC1	14 nM		8.7 L/min	44 nM	4400 nM	
O=C1CCc2cccc(F)c2N1CCCN1CCC(n2c(=O)[nH]c3ccccc32)CC1	95 nM		5.5 L/min	300 nM		
O=C(Cc1ccccc1)NC1CCN(CCCN2C(=O)COc3ccccc32)CC1	> 5000 nM		3.4 L/min		20000 nM	logP [6]: 2.4; pKa [7]: 7.9
O=C1CCc2ccccc2N1CCCN1CCC(n2c(=O)[nH]c3ccccc32)CC1	9.5 nM		3.9 L/min	110 nM		logP [6]: 2.8; Emax [8]: 0%; EC50 [9]: 6.3 nM; Emax [10]: 8%; Emax [11]: 0%; CL/F [12]: 50 mL/min/kg; CLH [13]: 130 mL/min; pKa [7]: 7.6; CLH [14]: 160 mL/min; Emax [15]: 0%
O=C1CCc2cnccc2N1CCCN1CCC(n2c(=O)[nH]c3ccccc32)CC1	1100 nM	0%	9.4 L/min			
O=C1CCc2ccccc2N1OCCN1CCC(n2c(=O)[nH]c3ccccc32)CC1	55 nM	31%	2.3 L/min			
O=C1COc2ccccc2N1CCCN1CCC(n2c(=O)[nH]c3ccccc32)CC1	16 nM		5.1 L/min	73 nM		
O=C1CCc2ccncc2N1CCCN1CCC(n2c(=O)[nH]c3ccccc32)CC1		7%	3.6 L/min			Activity [16]: 55%
O=C1COc2ccccc2N1CCCN1CCC(n2c(=O)[nH]c3c(F)cccc32)CC1	15 nM		13 L/min	110 nM	3400 nM	
CC(=O)OCC[N+](C)(C)C						Emax [15]: 100%
O=C1COc2ccccc2N1CCCN1CCC(n2c(=O)[nH]c3cccc(F)c32)CC1	41 nM	22%	12 L/min			
O=C1COc2ccccc2N1CCCN1CCC(n2c(=O)[nH]c3cccnc32)CC1	1250 nM		3.5 L/min	1700 nM	13000 nM	

From ChEMBL document CHEMBL2057071, “Hit-to-lead investigation of a series of novel combined dopamine D2 and muscarinic M1 receptor ligands with putative antipsychotic and pro-cognitive potential” (Bioorg Med Chem Lett, 2012)
